Experimental data of several laboratories.
Each line is one published result; the experiments were not run side by side.
Target: Ephrin type-A receptor 4 (EPHA4, Homo sapiens, UniProt P54764)

SMILES | effect on | mode | technique | tested at | quantity | value
Cc1ccc(C(=O)NCc2ccsc2)cc1C#Cc1cn(C(C)C)c2ncnc(N)c12 | enzyme activity | inhibitor | – | 1 µM | activity vs control | 6%
CN1CC(Oc2cnc(C#N)cc2-c2ccn3nc(NC(=O)C4CC4)cc3c2)C1 | enzyme activity | inhibitor | – | 1 µM | inhibition | 11%
CNC(=O)c1cc(Oc2ccc(NC(=O)Nc3ccc(Cl)c(C(F)(F)F)c3)cc2)ccn1 | enzyme activity | inhibitor | – | 10 µM | inhibition | 56%
O=C(Nc1cnn(-c2csc(C(=O)NC3COC3)c2)c1)Nc1ccccc1Cl | enzyme activity | inhibitor | – | 5 µM | remaining activity | 100%
N#CCCc1ccc2c(c1)-c1[nH]c3ccc([N+](=O)[O-])cc3c1CC(=O)N2 | cell-free assay | – | – | 0.5 µM | remaining signal | 85.2%
Cc1ccc(Nc2nccc(N(C)c3ccc4c(C)n(C)nc4c3)n2)cc1S(N)(=O)=O | enzyme activity | inhibitor | – | 10 µM | inhibition | 28%
CCCCN(CCCC)C(=O)CN1C[C@@H](c2cc(OC)c3c(c2)OCO3)[C@H](C(=O)O)[C@H]1CC(C)(C)CCC | cell-free assay | – | competition with immobilised ligand | 1 µM | remaining binding | 95.7%
CCN(CC)c1ccc(C2=NNC(=O)CC2C)cc1[N+](=O)[O-] (centres unmarked) | enzyme activity | inhibitor | – | 10 µM | remaining activity | 85%
Cn1nc(C(F)(F)F)cc1-c1cnc(N2CCc3cc(S(=O)(=O)Nc4c(F)cc(Cl)cc4F)cc(N4CCCC4=O)c32)nc1 | cell-free assay | – | competition with immobilised ligand | 1 µM | remaining binding | 97%
CCN(CC)CCNC(=O)c1c(C)[nH]c(/C=C2\C(=O)Nc3ccc(F)cc32)c1C | enzyme activity | inhibitor | – | 10 µM | inhibition | 46%
CC/C(=N\NC(=O)NCc1cccc(O)c1)c1ccc(O)c(C)c1O | enzyme activity | inhibitor | – | 0.1 µM | inhibition | 0.3%
CC(C)(C)c1nc(-c2cccc(NS(=O)(=O)c3c(F)cccc3F)c2F)c(-c2ccnc(N)n2)s1 | enzyme activity | inhibitor | radiometric | 1 µM | remaining activity | 97%
CS(=O)(=O)N1CCCC(NC(=O)[C@H](CCC2CCCCC2)NC(=O)c2ccc(CNC(=O)c3cnc4ccccn34)cc2)C1 (some centres unmarked) | cell-free assay | – | competition with immobilised ligand | 0.1 µM | remaining binding | 98%
COc1cc(Nc2cnc(C#N)c(O[C@H](C)CN(C)C)n2)ncc1-c1cnn(C)c1 | enzyme activity | inhibitor | radiometric | 10 µM | remaining activity | 41%
O=C1Nc2ccc(Cl)cc2C1=Cc1cc(Cl)c(O)c(Cl)c1 | cell-free assay | – | – | 0.5 µM | remaining signal | 93.1%
Cc1c(NC(=O)c2cc(C(N)=O)nc3cc(F)ccc23)c(C(F)(F)F)nn1Cc1ccc(C#N)cc1 | cell-free assay | – | competition with immobilised ligand | 1 µM | remaining binding | 99%
CCCS(=O)(=O)Nc1ccc(F)c(C(=O)c2c[nH]c3ncc(-c4ccc(Cl)cc4)cc23)c1F | enzyme activity | inhibitor | – | 1 µM | inhibition | < 10%
O=C(NCCCC1CCCCC1)c1ccc(CNC(=O)c2cnn(-c3ccccc3)c2C(F)(F)F)cc1 | cell-free assay | – | competition with immobilised ligand | 0.1 µM | remaining binding | 70%
Oc1cccc(-c2nc(N3CCOCC3)c3oc4ncccc4c3n2)c1 | enzyme activity | inhibitor | – | 10 µM | remaining activity | 103%
Cc1ccc(C(=O)Nc2ccc(CN3CCN(C)CC3)c(C(F)(F)F)c2)cc1C#Cc1cnc2cccnn12 | cell-free assay | – | – | 23.5 nM | remaining signal | 22%
O=C(NCc1ncc(C(F)(F)F)cc1Cl)c1ccc2c(c1)C1(CCS(=O)(=O)CC1)[C@@H](C1CC1)N2S(=O)(=O)c1ccc(F)cc1 | cell-free assay | – | competition with immobilised ligand | 1 µM | remaining binding | 97%
COc1cc(/C=C/C(=O)CC(=O)/C=C/c2ccc(O)c(OC)c2)ccc1O | enzyme activity | inhibitor | – | 1 µM | activity vs control | 118%
COc1cc2ncnc(Nc3ccc(Oc4ccccc4)cc3C)c2cc1OC | enzyme activity | inhibitor | – | 1 µM | inhibition | 10%
Cc1nc(N2CC[C@@H](O)C2)ncc1-c1cc(C(F)(F)F)cc2[nH]ncc12 | cell-free assay | – | competition with immobilised ligand | 1 µM | remaining binding | 100%
COc1cc(Cl)c(C(=O)N[C@@H](CN[C@H]2CC[C@@H](N)CC2)Cc2ccc(C#N)cc2)cc1-c1ccc(CN[C@H](C)c2ccc(C)cc2)o1 | enzyme activity | inhibitor | – | 1 µM | remaining activity | 99%
FC(F)c1nc2ccccc2n1-c1nc(N2CCOCC2)nc(N2CCOCC2)n1 | enzyme activity | inhibitor | – | 10 µM | remaining activity | 87%
